In ChEMBL document CHEMBL2417468, “4β-[4'-(1-(Aryl)ureido)benzamide]podophyllotoxins as DNA topoisomerase I and IIα inhibitors and apoptosis inducing agents” (2013):
The source made the active and inactive calls. No cut-off for these calls is given here.

Experiments:
[1] = (§1) Growth inhibition of human Gurav cells after 48 hrs by sulforhodamine B assay; assay type: functional
[2] = molecular target: DNA topoisomerase 2-alpha (Homo sapiens) (UniProt P11388); assay: Inhibition of human topoisomerase 2alpha-mediated relaxation of supercoiled pBR322 DNA at 2 uM after 30 mins by agarose gel electrophoresis
Chain of DNA topoisomerase 2-alpha (Homo sapiens) (P11388 whole entry): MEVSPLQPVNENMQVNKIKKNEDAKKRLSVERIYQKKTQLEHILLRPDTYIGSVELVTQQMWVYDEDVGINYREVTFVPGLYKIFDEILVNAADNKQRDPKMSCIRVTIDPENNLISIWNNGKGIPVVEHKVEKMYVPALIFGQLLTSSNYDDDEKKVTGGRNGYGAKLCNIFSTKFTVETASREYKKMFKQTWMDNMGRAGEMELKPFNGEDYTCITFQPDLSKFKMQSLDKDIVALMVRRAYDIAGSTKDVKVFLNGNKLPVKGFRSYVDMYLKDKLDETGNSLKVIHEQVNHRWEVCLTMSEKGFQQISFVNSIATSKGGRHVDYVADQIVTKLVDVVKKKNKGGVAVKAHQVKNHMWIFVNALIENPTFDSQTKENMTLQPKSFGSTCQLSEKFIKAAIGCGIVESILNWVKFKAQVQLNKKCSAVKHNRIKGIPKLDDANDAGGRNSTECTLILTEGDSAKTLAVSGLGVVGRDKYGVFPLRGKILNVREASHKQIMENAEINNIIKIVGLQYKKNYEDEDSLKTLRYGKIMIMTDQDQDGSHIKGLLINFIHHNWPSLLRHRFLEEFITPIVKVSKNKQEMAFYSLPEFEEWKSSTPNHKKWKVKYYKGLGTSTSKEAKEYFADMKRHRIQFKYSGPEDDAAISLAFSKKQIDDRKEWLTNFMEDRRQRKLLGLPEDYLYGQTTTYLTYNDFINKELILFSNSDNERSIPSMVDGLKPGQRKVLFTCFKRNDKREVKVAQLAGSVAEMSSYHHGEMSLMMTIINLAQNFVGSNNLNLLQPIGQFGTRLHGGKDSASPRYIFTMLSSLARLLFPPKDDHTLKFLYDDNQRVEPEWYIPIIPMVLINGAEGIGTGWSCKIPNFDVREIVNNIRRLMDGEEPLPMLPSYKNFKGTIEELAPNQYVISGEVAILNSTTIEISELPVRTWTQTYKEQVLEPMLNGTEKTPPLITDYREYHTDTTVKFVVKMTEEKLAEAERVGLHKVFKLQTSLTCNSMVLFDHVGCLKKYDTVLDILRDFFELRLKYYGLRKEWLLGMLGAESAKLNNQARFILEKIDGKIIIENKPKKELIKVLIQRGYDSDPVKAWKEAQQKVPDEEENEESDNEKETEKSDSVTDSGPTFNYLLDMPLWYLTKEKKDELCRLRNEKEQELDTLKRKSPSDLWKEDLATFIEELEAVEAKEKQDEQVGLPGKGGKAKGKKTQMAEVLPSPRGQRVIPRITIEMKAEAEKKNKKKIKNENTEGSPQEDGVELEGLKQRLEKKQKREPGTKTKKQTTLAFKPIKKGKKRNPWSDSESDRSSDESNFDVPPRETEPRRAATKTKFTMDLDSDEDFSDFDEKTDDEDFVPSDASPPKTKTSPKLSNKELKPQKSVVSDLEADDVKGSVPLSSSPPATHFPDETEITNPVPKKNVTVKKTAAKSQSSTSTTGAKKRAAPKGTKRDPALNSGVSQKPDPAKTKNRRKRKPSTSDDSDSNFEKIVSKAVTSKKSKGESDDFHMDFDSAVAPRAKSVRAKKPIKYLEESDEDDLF
In short: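 Purified human topoisomerase IIα (4 units) with 200 ng supercoiled pBR322 and compound at 2 µM, 30 min at 30 °C in 10 mM Tris-HCl pH 7.9, 50 mM NaCl, 5 mM MgCl2, 1 mM EDTA, 1 mM ATP, 15 µg/mL BSA; EDTA-stopped; 1% agarose gel in TAE, ethidium bromide, UV visualisation.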

COLO 205 [3] = assay: Cytotoxicity against human COLO205 cells assessed as reduction in cellular ATP level at 2 uM after 24 hrs by bioluminescence assay; assay type: functional, cell-based
In short: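 Colo-205 cells exposed 24 h at 2 µM, lysed in ice-cold RIPA, debris spun off at 4 °C; intracellular ATP in supernatant by luciferin-luciferase bioluminescence kit; three independent experiments, mean ± S.D., untreated control.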

COLO 205 [4] = assay: Induction of apoptosis in human COLO205 cells assessed as caspase-3 activation at 2 uM after 24 hrs by Western blotting analysis; assay type: functional, cell-based
In short: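 Colo-205 cells grown to 80% confluency, 2 µM final for 24 h; RIPA lysates with protease inhibitors, Bradford-quantified, 50 µg protein per lane on 12% SDS-PAGE, PVDF transfer, probed overnight at 4 °C for active caspase-3, β-actin as loading control, chemiluminescent detection.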

COLO 205 [5] = assay: Induction of apoptosis in human COLO205 cells assessed as caspase-3 activation at 2 uM after 24 hrs by ELISA; assay type: functional, cell-based
In short: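 Colo-205 cells exposed 24 h at 2 µM; lysates in 2X reaction buffer with DTT plus caspase substrate, 1 h at 37 °C; fluorescence read at ex 400/em 505 nm; three independent experiments, mean ± S.D., versus untreated control.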

SiHa = assay: Growth inhibition of human SiHa cells after 48 hrs by sulforhodamine B assay; assay type: functional
COLO 205 [6] = assay: Cytotoxicity against human COLO205 cells assessed as viable cells at 2 uM after 24 hrs by trypan blue exclusion assay; assay type: functional, cell-based
In short: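 Colo-205 cells treated 24 h at 1, 2 and 4 µM, trypsinised, mixed with 0.4% trypan blue (10 µl per 100 µl cells), counted on haemocytometer; percentage dead cells calculated; triplicate samples.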

ZR-75-1 = assay: Growth inhibition of human ZR-75-1 cells after 48 hrs by sulforhodamine B assay; assay type: functional
COLO 205 [7] = assay: Cell cycle arrest in human COLO205 cells assessed as accumulation at G2/M phase at 2 uM after 24 hrs by propidium iodide staining-based FACS flow cytometric analysis (reference value: 29.52%); assay type: functional
HOP-62 = assay: Growth inhibition of human HOP62 cells after 48 hrs by sulforhodamine B assay; assay type: functional
MDA-MB-231 [8] = assay: Cytotoxicity against human MDA-MB-231 cells assessed as cell viability at <0.5 to 1 uM after 24 hrs by MTT assay; assay type: functional, cell-based
In short: (§2)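 Colo-205 (RPMI, 10% FCS) and MDA-MB-231 (DMEM, 2 mM glutamax, 10% FCS, penicillin/streptomycin) seeded at 1 104 cells/well, 18 h preincubation; fresh medium with compound at 0.5, 1, 2 and 4 µM for 24 h at 37 °C; MTT 2 h, formazan solubilised, OD 570 nm; DMSO ≤0.25%, DMSO-only wells as untreated control.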

MCF7 = assay: Growth inhibition of human MCF7 cells after 48 hrs by sulforhodamine B assay; assay type: functional; details: MCF7, 48 h
A549 = assay: Growth inhibition of human A549 cells after 48 hrs by sulforhodamine B assay; assay type: functional
[9] = (§3) Growth inhibition of human DWD cells after 48 hrs by sulforhodamine B assay; assay type: functional
KB = assay: Growth inhibition of human KB cells after 48 hrs by sulforhodamine B assay; assay type: functional
A2780 = assay: Growth inhibition of human A2780 cells after 48 hrs by sulforhodamine B assay; assay type: functional
COLO 205 [10] = assay: Cytotoxicity against human COLO205 cells assessed as cell viability at <0.5 to 1 uM after 24 hrs by MTT assay; assay type: functional, cell-based; in short: as §2
COLO 205 [11] = assay: Cell cycle arrest in human COLO205 cells assessed as accumulation at G0/G1 phase at 2 uM after 24 hrs by propidium iodide staining-based FACS flow cytometric analysis (reference value: 65.23%); assay type: functional
COLO 205 [12] = assay: Growth inhibition of human COLO205 cells after 48 hrs by sulforhodamine B assay; assay type: functional
MDA-MB-231 [13] = assay: Cytotoxicity against human MDA-MB-231 cells assessed as cell viability at 2 to 4 uM after 24 hrs by MTT assay; assay type: functional, cell-based; in short: as §2
COLO 205 [14] = assay: Cytotoxicity against human COLO205 cells assessed as cell viability at 2 to 4 uM after 24 hrs by MTT assay; assay type: functional, cell-based; in short: as §2
COLO 205 [15] = assay: Cell cycle arrest in human COLO205 cells assessed as accumulation at S phase at 2 uM after 24 hrs by propidium iodide staining-based FACS flow cytometric analysis (reference value: 4.21%); assay type: functional
DWD = assay: as §3; assay type: functional
Gurav = assay: as §1; assay type: functional

Structure (SMILES)	GI50 [1]	GI50 (SiHa)	GI50 (ZR-75-1; ZR-75-1, 48 h)	GI50 (HOP-62; HOP-62, 48 h)	GI50 (MCF7)	GI50 (A549; A549, 48 h)	GI50 [9]	GI50 (KB)	GI50 (A2780; A2780, 48 h)	GI50 (COLO 205 [12]; COLO 205, 48 h)	GI50 (HOP-62)	GI50 (COLO 205 [12])	GI50 (Gurav)	further results
COc1cc([C@@H]2c3cc4c(cc3[C@@H](NC(=O)c3ccc(NC(=O)NCCBr)cc3)[C@H]3COC(=O)[C@H]23)OCO4)cc(OC)c1OC	1.85 µM	0.21 µM	0.16 µM	0.1 µM	0.14 µM	0.1 µM	0.17 µM	inactive	0.14 µM	0.01 µM				Inhibition of relaxation (qualitative call) [2]: Active; Activity (COLO 205 [3]): Active; Activity (COLO 205 [4]): Active; Activity (COLO 205 [5]): Active; Activity (COLO 205 [6]): Active; Activity (COLO 205 [7]): 19.94%; Activity (MDA-MB-231 [8]): inactive; Activity (COLO 205 [10]): inactive; Activity (COLO 205 [11]): 74.1%; Activity (MDA-MB-231 [13]): Active; Activity (COLO 205 [14]): Active; Percent of cells in S phase (COLO 205 [15]): 5.96%
COc1cccc2c1C(=O)c1c(O)c3c(c(O)c1C2=O)C[C@@](O)(C(=O)CO)C[C@@H]3O[C@H]1C[C@H](N)[C@H](O)[C@H](C)O1 [DOXORUBICIN]	0.17 µM	0.17 µM		0.14 µM	0.17 µM		0.1 µM	0.17 µM	0.16 µM	0.14 µM				
COc1cc([C@@H]2c3cc4c(cc3[C@@H](NC(=O)c3ccc(NC(=O)Nc5cccc6ccccc56)cc3)[C@H]3COC(=O)[C@H]23)OCO4)cc(OC)c1OC	2.9 µM	2.3 µM	2 µM		0.11 µM	2.01 µM		inactive	2.22 µM	2.23 µM	inactive			GI50 (DWD): inactive
COc1cc([C@@H]2c3cc4c(cc3[C@@H](NC(=O)c3ccc(NC(=O)Nc5cccc(Cl)c5)cc3)[C@H]3COC(=O)[C@H]23)OCO4)cc(OC)c1OC	2.01 µM	inactive	2.9 µM	2.5 µM	2.6 µM		2.3 µM	inactive	2.8 µM	2.6 µM				GI50 (A549): inactive
COc1cc([C@@H]2c3cc4c(cc3[C@@H](NC(=O)c3ccc(NC(=O)NCCCl)cc3)[C@H]3COC(=O)[C@H]23)OCO4)cc(OC)c1OC	0.1 µM	inactive	2.9 µM	0.12 µM	0.1 µM	1.12 µM	1.6 µM	0.21 µM	1.3 µM	0.01 µM				Inhibition of relaxation (qualitative call) [2]: Active; Activity (COLO 205 [3]): Active; Activity (COLO 205 [4]): Active; Activity (COLO 205 [5]): Active; Activity (COLO 205 [6]): Active; Activity (COLO 205 [7]): 18.15%; Activity (MDA-MB-231 [8]): inactive; Activity (COLO 205 [10]): inactive; Activity (COLO 205 [11]): 76.22%; Activity (MDA-MB-231 [13]): Active; Activity (COLO 205 [14]): Active; Percent of cells in S phase (COLO 205 [15]): 5.62%
COc1cc([C@@H]2c3cc4c(cc3[C@@H](NC(=O)c3ccc(NC(=O)Nc5cc(C)cc(C)c5)cc3)[C@H]3COC(=O)[C@H]23)OCO4)cc(OC)c1OC	2.7 µM	inactive	2.91 µM		0.15 µM		1.6 µM	2.31 µM			inactive	inactive		GI50 (A549): inactive; GI50 (A2780): inactive
COc1cc([C@@H]2c3cc4c(cc3[C@@H](NC(=O)c3ccc(NC(=O)Nc5ccc(Br)s5)cc3)[C@H]3COC(=O)[C@H]23)OCO4)cc(OC)c1OC		2.9 µM	2.4 µM	2.6 µM	0.12 µM	1.4 µM	0.1 µM	2.5 µM	2.1 µM			inactive	inactive	
COc1cc([C@@H]2c3cc4c(cc3[C@@H](NC(=O)c3ccc(NC(=O)Nc5c(Cl)cccc5Cl)cc3)[C@H]3COC(=O)[C@H]23)OCO4)cc(OC)c1OC		inactive			0.15 µM			2.8 µM			inactive	inactive	inactive	GI50 (ZR-75-1): inactive; GI50 (A549): inactive; GI50 (DWD): inactive; GI50 (A2780): inactive
COc1ccc(NC(=O)Nc2ccc(C(=O)N[C@@H]3c4cc5c(cc4[C@@H](c4cc(OC)c(OC)c(OC)c4)[C@H]4C(=O)OC[C@@H]43)OCO5)cc2)cc1	0.24 µM	inactive	0.18 µM	0.12 µM	1.1 µM	1.5 µM	1.7 µM	2.31 µM	1.35 µM	0.02 µM				Inhibition of relaxation (qualitative call) [2]: Active; Activity (COLO 205 [3]): Active; Activity (COLO 205 [4]): Active; Activity (COLO 205 [5]): Active; Activity (COLO 205 [6]): Active; Activity (COLO 205 [7]): 17.88%; Activity (MDA-MB-231 [8]): inactive; Activity (COLO 205 [10]): inactive; Activity (COLO 205 [11]): 76.61%; Activity (MDA-MB-231 [13]): Active; Activity (COLO 205 [14]): Active; Percent of cells in S phase (COLO 205 [15]): 5.09%
COc1cc([C@@H]2c3cc4c(cc3[C@@H](NC(=O)c3ccc(NC(=O)NCc5ccco5)cc3)[C@H]3COC(=O)[C@H]23)OCO4)cc(OC)c1OC		inactive	2.6 µM		2.9 µM	2.62 µM	2.5 µM	1.93 µM	2.3 µM	2.34 µM	inactive		inactive	
COc1cc([C@@H]2c3cc4c(cc3[C@@H](NC(=O)c3ccc(NC(=O)Nc5cc(C(F)(F)F)cc(C(F)(F)F)c5)cc3)[C@H]3COC(=O)[C@H]23)OCO4)cc(OC)c1OC		inactive	2.22 µM		2.7 µM	2.98 µM		2.6 µM	2.3 µM		inactive	inactive	inactive	GI50 (DWD): inactive
COc1cc([C@@H]2c3cc4c(cc3[C@@H](NC(=O)c3ccc(NC(=O)Nc5ccc(F)c(Cl)c5)cc3)[C@H]3COC(=O)[C@H]23)OCO4)cc(OC)c1OC		inactive	2.9 µM	2.71 µM	0.12 µM	1.5 µM	2.61 µM	2.01 µM		2.52 µM			inactive	GI50 (A2780): inactive
